# Measurements: ChEMBL document CHEMBL1255444, “In vitro antibacterial activities of JNJ-Q2, a new broad-spectrum fluoroquinolone” (Antimicrob Agents Chemother, 2010)
# Active and inactive are the calls of the source. The calls are words filed in the database; no cut-off is given here.
# What was measured:
# [1] = tested on: Staphylococcus aureus; assay: Antibacterial activity against methicillin-resistant Staphylococcus aureus isolate OC4222 harboring gyrA S84L and parC S80F mutant gene assessed as >= 4 fold increase in bactericidal activity by broth microdilution method in presence of 20 ug/ml reserpine; type: functional, organism-based
# [2] = tested on: Staphylococcus aureus; assay: Antibacterial activity against methicillin-resistant Staphylococcus aureus isolate OC17042 harboring gyrA S84L/G106D, parC S80F and parE D732N mutant gene assessed as >= 4 fold increase in bactericidal activity by broth microdilution method in presence of 20 ug/ml reserpine; type: functional, organism-based
# [3] = tested on: Staphylococcus aureus; assay: Antibacterial activity against methicillin-resistant Staphylococcus aureus isolate OC12501 assessed as >= 4 fold increase in bactericidal activity by broth microdilution method in presence of 20 ug/ml reserpine; type: functional, organism-based
# [4] = tested on: Staphylococcus aureus; assay: Antibacterial activity against methicillin-resistant Staphylococcus aureus isolate OC11696 assessed as >= 4 fold increase in bactericidal activity by broth microdilution method in presence of 20 ug/ml reserpine; type: functional, organism-based
# [5] = tested on: Staphylococcus aureus; assay: Antibacterial activity against methicillin-resistant Staphylococcus aureus isolate OC11521 harboring gyrA S84L/S85P, parC E84G mutant gene assessed as >= 4 fold increase in bactericidal activity by broth microdilution method in presence of 20 ug/ml reserpine; type: functional, organism-based
# [6] = tested on: Staphylococcus aureus; assay: Antibacterial activity against methicillin-resistant Staphylococcus aureus isolate OC8525 harboring wild type quinolone resistance-determining region assessed as >= 4 fold increase in bactericidal activity by broth microdilution method in presence of 20 ug/ml reserpine; type: functional, organism-based
# [7] = tested on: Staphylococcus aureus; assay: Antibacterial activity against methicillin-resistant Staphylococcus aureus isolate OC8530 harboring gyrA S84L and parC I143V mutant gene assessed as >= 4 fold increase in bactericidal activity by broth microdilution method in presence of 20 ug/ml reserpine; type: functional, organism-based
# [8] = tested on: Citrobacter freundii; assay: Antibacterial activity against Citrobacter freundii by broth microdilution method; type: functional
# Summary of the method: (§1)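 MICs by CLSI M07-A7 broth microdilution in cation-adjusted Mueller-Hinton medium. For S. pneumoniae the medium was supplemented with 5% lysed horse blood. CLSI quality control strains were run alongside as appropriate.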
# [9] = tested on: Enterococcus faecium; assay: Antibacterial activity against Enterococcus faecium by broth microdilution method; type: functional; summary of the method: as §1
# [10] = tested on: Enterococcus faecalis; assay: Antibacterial activity against Enterococcus faecalis ATCC 29212 by broth microdilution method; type: functional; summary of the method: as §1
# [11] = tested on: Staphylococcus epidermidis; assay: Antibacterial activity against methicillin-resistant Staphylococcus epidermidis by broth microdilution method; type: functional
# [12] = tested on: Serratia marcescens; assay: Antibacterial activity against Serratia marcescens by broth microdilution method; type: functional; summary of the method: as §1
# [13] = tested on: Staphylococcus aureus; assay: Antibacterial activity against methicillin-resistant Staphylococcus aureus isolate OC8532 harboring wild type quinolone resistance-determining region by agar dilution method; type: functional
# Summary of the method: (§2)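 CLSI agar dilution MIC on cation-adjusted Mueller-Hinton medium. These were the MIC values used for the resistance studies, and CLSI quality-control strains were included as appropriate.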
# [14] = tested on: Streptococcus pyogenes; assay: Antibacterial activity against Streptococcus pyogenes by broth microdilution method; type: functional; summary of the method: as §1
# [15] = tested on: Staphylococcus aureus; assay: Antibacterial activity against methicillin-, ciprofloxacin-resistant Staphylococcus aureus by broth microdilution method; type: functional
# Summary of the method: (§3)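 CLSI M07-A7 broth microdilution MIC. Medium was cation-adjusted Mueller-Hinton broth. For S. pneumoniae it was Mueller-Hinton supplemented with 5% lysed horse blood. CLSI quality-control strains were included as appropriate.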
# [16] = tested on: Moraxella catarrhalis; assay: Antibacterial activity against Moraxella catarrhalis by broth microdilution method; type: functional; summary of the method: as §1
# [17] = Antibacterial activity against Streptococcus sp. group C by broth microdilution method; type: functional
# Summary of the method: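 MICs by broth microdilution following CLSI M07-A7 in cation-adjusted Mueller-Hinton medium, using isolates from the J&JPRD culture collection. CLSI quality control strains were included as appropriate.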
# [18] = tested on: Proteus mirabilis; assay: Antibacterial activity against Proteus mirabilis by broth microdilution method; type: functional; summary of the method: as §1
# [19] = tested on: Staphylococcus aureus; assay: Antibacterial activity against methicillin-resistant Staphylococcus aureus isolate OC15425 harboring gyrA S84L and parC S80F mutant gene by agar dilution method; type: functional
# Summary of the method: (§4)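 MICs for the resistance-selection studies were determined by CLSI agar dilution on Mueller-Hinton medium. For S. pneumoniae the medium was supplemented with 5% lysed horse blood. For MRSA fluctuation-assay strains an arithmetic agar dilution scheme was used for a more precise MIC.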
# [20] = tested on: Staphylococcus aureus; assay: Antibacterial activity against methicillin-resistant Staphylococcus aureus isolate OC11150 harboring gyrA S84L and parC S80Y mutant gene by agar dilution method; type: functional; summary of the method: as §4
# [21] = tested on: Streptococcus agalactiae; assay: Antibacterial activity against Streptococcus agalactiae by broth microdilution method; type: functional; summary of the method: as §1
# [22] = tested on: Staphylococcus aureus; assay: Antibacterial activity against methicillin-resistant Staphylococcus aureus isolate OC8525 harboring wild type quinolone resistance-determining region by agar dilution method; type: functional; summary of the method: as §2
# [23] = tested on: Providencia stuartii; assay: Antibacterial activity against Providencia stuartii by broth microdilution method; type: functional; summary of the method: as §1
# [24] = tested on: Staphylococcus aureus; assay: Antibacterial activity against Staphylococcus aureus […] by broth microdilution method; type: functional; summary of the method: as §3
# [25] = tested on: Klebsiella aerogenes; assay: Antibacterial activity against Enterobacter aerogenes by broth microdilution method; type: functional; summary of the method: as §1
# [26] = tested on: Streptococcus pneumoniae; assay: Antibacterial activity against ciprofloxacin-resistant Streptococcus pneumoniae by broth microdilution method; type: functional; summary of the method: as §3
# [27] = tested on: Escherichia coli; assay: Antibacterial activity against ciprofloxacin-resistant Escherichia coli by broth microdilution method; type: functional; summary of the method: as §3
# [28] = tested on: Haemophilus influenzae; assay: Antibacterial activity against Haemophilus influenzae by broth microdilution method; type: functional; summary of the method: as §1
# [29] = tested on: Pseudomonas aeruginosa; assay: Antibacterial activity against Pseudomonas aeruginosa ATCC 27853 by broth microdilution method; type: functional; summary of the method: as §1
# [30] = tested on: Staphylococcus epidermidis; assay: Antibacterial activity against methicillin-susceptible Staphylococcus epidermidis by broth microdilution method; type: functional
# [31] = tested on: Staphylococcus epidermidis; assay: Antibacterial activity against methicillin-, ciprofloxacin-resistant Staphylococcus epidermidis by broth microdilution method; type: functional
# [32] = tested on: Staphylococcus aureus; assay: Antibacterial activity against methicillin-resistant Staphylococcus aureus by broth microdilution method; type: functional; summary of the method: as §3
# [33] = tested on: Streptococcus pneumoniae; assay: Antibacterial activity against Streptococcus pneumoniae ATCC 49619 by broth microdilution method; type: functional; summary of the method: as §1
# [34] = tested on: Klebsiella pneumoniae; assay: Antibacterial activity against Klebsiella pneumoniae by broth microdilution method; type: functional; summary of the method: as §1
# [35] = tested on: Enterobacter cloacae; assay: Antibacterial activity against Enterobacter cloacae by broth microdilution method; type: functional
# [36] = tested on: Staphylococcus aureus; assay: Antibacterial activity against methicillin-susceptible Staphylococcus aureus by broth microdilution method; type: functional
compound,measurement,setting,value
CC[n+]1c(-c2ccccc2)c2cc(N)ccc2c2ccc(N)cc21,Activity,[1],Active
same,Activity,[2],Active
same,Activity,[3],Active
same,Activity,[4],Active
same,Activity,[5],Active
same,Activity,[6],Active
same,Activity,[7],Active
CCn1cc(C(=O)O)c(=O)c2cc(F)c(N3CCNCC3)cc21,Activity,[1],Active
same,Activity,[2],Active
same,Activity,[3],Active
same,Activity,[4],Active
same,Activity,[5],Active
same,Activity,[6],Active
same,Activity,[7],Active
O=C(O)c1cn(C2CC2)c2cc(N3CCNCC3)c(F)cc2c1=O [CIPROFLOXACIN],MIC50,[8],2 µg/mL
same,MIC90,[8],> 4 µg/mL
same,MIC50,[9],4 µg/mL
same,MIC90,[9],> 16 µg/mL
same,MIC50,[10],1 µg/mL
same,MIC90,[10],> 16 µg/mL
same,MIC50,[11],16 µg/mL
same,MIC90,[11],64 µg/mL
same,MIC50,[12],0.12 µg/mL
same,MIC90,[12],0.25 µg/mL
same,MIC,[13],0.6 µg/mL
same,MIC50,[14],0.5 µg/mL
same,MIC90,[14],1 µg/mL
same,MIC50,[15],> 32 µg/mL
same,MIC90,[15],32 µg/mL
same,MIC50,[16],0.06 µg/mL
same,MIC90,[16],0.06 µg/mL
same,MIC50,[17],0.25 µg/mL
same,MIC90,[17],1 µg/mL
same,MIC50,[18],0.03 µg/mL
same,MIC90,[18],0.06 µg/mL
same,MIC,[19],12 µg/mL
same,MIC,[20],12 µg/mL
same,MIC50,[21],1 µg/mL
same,MIC90,[21],1 µg/mL
same,MIC,[22],3 µg/mL
same,MIC50,[23],32 µg/mL
same,MIC90,[23],64 µg/mL
same,MIC50,[24],16 µg/mL
same,MIC90,[24],> 32 µg/mL
same,MIC50,[25],0.03 µg/mL
same,MIC90,[25],0.03 µg/mL
same,MIC50,[26],32 µg/mL
same,MIC90,[26],64 µg/mL
same,MIC50,[27],64 µg/mL
same,MIC90,[27],256 µg/mL
same,MIC,[28],0.008 µg/mL
same,MIC50,[28],0.008 µg/mL
same,MIC90,[28],0.015 µg/mL
same,MIC50,[29],0.25 µg/mL
same,MIC90,[29],0.5 µg/mL
same,MIC50,[30],0.25 µg/mL
same,MIC90,[30],0.5 µg/mL
same,MIC50,[31],64 µg/mL
same,MIC90,[31],128 µg/mL
same,MIC50,[32],16 µg/mL
same,MIC90,[32],> 32 µg/mL
CC[C@H]1OC(=O)[C@H](C)[C@@H](O[C@H]2C[C@@](C)(OC)[C@@H](O)[C@H](C)O2)[C@H](C)[C@@H](O[C@@H]2O[C@H](C)C[C@H](N(C)C)[C@H]2O)[C@](C)(O)C[C@@H](C)C(=O)[C@H](C)[C@@H](O)[C@]1(C)O [ERYTHROMYCIN],MIC50,[33],0.06 µg/mL
same,MIC90,[33],16 µg/mL
CO/N=C1\CN(c2nc3c(cc2F)c(=O)c(C(=O)O)cn3C2CC2)CC1CN (stereo not given) [GEMIFLOXACIN],MIC50,[8],1 µg/mL
same,MIC90,[8],> 4 µg/mL
same,MIC50,[33],0.03 µg/mL
same,MIC90,[33],0.5 µg/mL
same,MIC50,[12],0.25 µg/mL
same,MIC90,[12],0.5 µg/mL
same,MIC,[16],≤ 0.015 µg/mL
same,MIC50,[16],≤ 0.015 µg/mL
same,MIC90,[16],≤ 0.015 µg/mL
same,MIC50,[18],0.12 µg/mL
same,MIC90,[18],0.25 µg/mL
same,MIC50,[27],32 µg/mL
same,MIC90,[27],64 µg/mL
same,MIC50,[28],≤ 0.004 µg/mL
same,MIC90,[28],0.008 µg/mL
C[C@H]1COc2c(N3CCN(C)CC3)c(F)cc3c(=O)c(C(=O)O)cn1c23.C[C@H]1COc2c(N3CCN(C)CC3)c(F)cc3c(=O)c(C(=O)O)cn1c23.O [LEVOFLOXACIN],MIC50,[34],0.06 µg/mL
same,MIC90,[34],0.12 µg/mL
same,MIC50,[11],8 µg/mL
same,MIC90,[11],16 µg/mL
same,MIC50,[35],0.06 µg/mL
same,MIC90,[35],0.12 µg/mL
same,MIC50,[23],16 µg/mL
same,MIC90,[23],64 µg/mL
same,MIC50,[25],0.06 µg/mL
same,MIC90,[25],0.06 µg/mL
same,MIC50,[26],16 µg/mL
same,MIC90,[26],64 µg/mL
same,MIC50,[27],16 µg/mL
same,MIC90,[27],64 µg/mL
same,MIC,[29],0.5 µg/mL
same,MIC50,[29],0.5 µg/mL
same,MIC90,[29],2 µg/mL
same,MIC,[30],0.12 µg/mL
same,MIC50,[30],0.12 µg/mL
same,MIC90,[30],0.25 µg/mL
same,MIC50,[31],16 µg/mL
same,MIC90,[31],16 µg/mL
CC1(C)S[C@@H]2[C@H](NC(=O)Cc3ccccc3)C(=O)N2[C@H]1C(=O)O [PENICILLIN G],MIC50,[33],0.06 µg/mL
same,MIC90,[33],2 µg/mL
CN[C@H](CC(C)C)C(=O)N[C@H]1C(=O)N[C@@H](CC(N)=O)C(=O)N[C@H]2C(=O)N[C@H]3C(=O)N[C@H](C(=O)N[C@H](C(=O)O)c4cc(O)cc(O)c4-c4cc3ccc4O)[C@H](O)c3ccc(c(Cl)c3)Oc3cc2cc(c3O[C@@H]2O[C@H](CO)[C@@H](O)[C@H](O)[C@H]2O[C@H]2C[C@](C)(N)[C@H](O)[C@H](C)O2)Oc2ccc(cc2Cl)[C@H]1O [VANCOMYCIN],MIC50,[9],> 16 µg/mL
same,MIC90,[9],> 16 µg/mL
same,MIC50,[10],2 µg/mL
same,MIC90,[10],> 16 µg/mL
same,MIC50,[11],2 µg/mL
same,MIC90,[11],2 µg/mL
same,MIC50,[15],1 µg/mL
same,MIC90,[15],1 µg/mL
same,MIC50,[24],1 µg/mL
same,MIC90,[24],1 µg/mL
same,MIC50,[36],1 µg/mL
same,MIC90,[36],2 µg/mL
same,MIC50,[30],2 µg/mL
same,MIC90,[30],2 µg/mL
same,MIC50,[31],2 µg/mL
same,MIC90,[31],2 µg/mL
same,MIC50,[32],1 µg/mL
same,MIC90,[32],1 µg/mL
